The list is not random: actives were taken first. Their share in the collection is about 1.4%.
Vif inh: blocks HIV Vif function; 0.35% of 340,000 active; HEK293T cells, Vif self-association by quenched fluorescence, imaging, 24 h; inhibition, % at 7.49 µM; in the data active = inhibition above about 50%, passing the limit was not always enough; inconclusive = no clear call, values can overlap the other calls; inactive = below about 31%
T cell HTS: T cell immune modulators affecting CD8 T cell-vesicle binding; response (vesicle binding), % at 7 µM; 2C CD8+ T cell-vesicle binding, flow cytometry; stronger effect = lower value; 0.068% of 330,000 active;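 active = response, share of CD8 T cells binding vesicles, and their 90th percentile fluorescence all below set limits, cut at about 80% in these data, passing the limit was not always enough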;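 note: values below 100% mean blocked vesicle binding to the CD8+ T cells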
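Material: murine 2C transgenic CD8+ T lymphocytes / Also added: QL9-peptide-loaded Drosophila micro-vesicles bearing Ld, ICAM-1 and B7-1 / Schedule: binding step 1.5 h, 37 °C, antibody labelling 20 min, ice / Signal: flow cytometry, PE anti-B7-1 (FL2) versus Alexa647 anti-CD8 (FL8), PFA-fixed / Evaluation: percent CD8+ FL2 mean versus row control / Benchmarks: naked versus QL9-loaded vesicles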
Casp6 inh: blocks human caspase-6 cleavage activity; P55212; purified caspase-6, Z-VEID-R110 cleavage fluorescence; inhibition, % at 12.5 µM; 0.53% of 350,000 active;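 active = mean inhibition across replicates at least about 35%, with every replicate also reaching that limit, limit read from the data; inconclusive = only one of the two criteria met; inactive = neither criterion met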
Target sequence (P55212 24-179 limits assumed): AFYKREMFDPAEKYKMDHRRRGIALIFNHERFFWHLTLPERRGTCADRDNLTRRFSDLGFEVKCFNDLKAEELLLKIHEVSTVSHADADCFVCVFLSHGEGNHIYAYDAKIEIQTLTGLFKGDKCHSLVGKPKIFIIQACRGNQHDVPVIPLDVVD
Target sequence (P55212 194-293 limits assumed): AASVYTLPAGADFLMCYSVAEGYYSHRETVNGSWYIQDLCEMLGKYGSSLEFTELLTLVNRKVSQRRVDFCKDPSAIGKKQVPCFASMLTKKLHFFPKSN
Myeloid diff MLP: myeloid differentiation induction; 1% of 360,000 active; calls only at 10 µM; ER-HoxA9 myeloid progenitors, lysozyme-GFP differentiation, flow cytometry; AID 624256;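 active = normalized GFP-positive differentiation at or above the plate's own cutoff, the solvent-only control mean plus 3 SD; inconclusive = no clear call, values can overlap the other calls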;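 note: cells exposed to compound for four days before flow analysis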
Numbers stand for hits; 0 = inactive; ? = inconclusive; - = no result given; + = active, no number; ! = not active in a repeat.

SMILES | Vif inh | T cell HTS | Casp6 inh | Myeloid diff MLP
O=C(NC(NC(=S)N1CCOCC1)C(Cl)(Cl)Cl)c1ccc(Cl)cc1 (centres undefined) | 0 | 0 | - | +
Cn1c(C(=O)NCCCN2CCOCC2)cc2c(=O)n(C)c3ccccc3c21 | 0 | 0 | 0 | 0
CCOCCCNC(=O)C1c2ccccc2Oc2ccccc21 | 0 | 0 | 41 | 0
Cc1[nH]c2ccccc2c1/C=C/C(=O)c1ccccc1 | 0 | 0 | - | +
O=C(COc1ccc(F)cc1Br)NCC1(N2CCCCC2)CCCCC1 | 0 | 0 | 0 | 0
NC(=O)c1sc2nc(-c3ccccc3)c3c(c2c1N)CCCC3 | 0 | 0 | 0 | +
Cc1ccc(S(=O)(=O)N[C@@H]2C=C[C@@H](CC(=O)NCCc3ccncc3)O[C@H]2CO)cc1 | - | - | 0 | -
C[C@H](CO)N1C[C@H](C)[C@@H](CN(C)C(=O)c2ccc(F)cc2)Oc2cc(C3=CCCCC3)ccc2S1(=O)=O | - | - | 0 | -
COc1ccc(C[C@@H]2OC3(C=CC(=O)C=C3)O[C@H]2Cc2ccc(OC)cc2)cc1 | 69.3 | - | - | +
C[C@@H]1CN([C@H](C)CO)C(=O)c2cc(-c3ccncc3)cnc2O[C@@H]1CN(C)C(=O)c1ccncc1 | - | - | 0 | -
CCOC(=O)CC(=O)CSc1nc(-c2cccnc2)cc(C)c1C#N | 0 | 0 | - | 0
COC(=O)c1cc(S(=O)(=O)N2CCCCC2)ccc1N1CCOCC1 | 0 | 0 | 0 | -
CCC(C)(C)NC(=O)CN(C(=O)CNS(=O)(=O)c1ccc(F)cc1)c1ccc2c(c1)OCCO2 | 0 | 0 | 47.4 | 0
CN(C)CCNC(=O)/C(=C/c1ccc(-c2cccc([N+](=O)[O-])c2)o1)NC(=O)c1ccccc1 | 0 | 0 | - | 0
Oc1ccc2ccccc2c1/C=N/Nc1nnc(-c2ncc[nH]2)c2ccccc12 | 87 | 0 | - | -
CCOC(=O)c1c(-c2ccccc2)csc1NC(=O)/C(C#N)=C/c1ccc(O)c(OC)c1 | 0 | 0 | - | +
COc1ccc(C2=Nn3c(nnc3-c3ccc(OC)cc3)SC2)cc1 | 66 | 0 | - | 0
O=C(C[C@@H]1CC[C@H]2[C@@H](COC[C@H](O)CN2Cc2cc(F)cc(F)c2)O1)NC1CCC1 | - | - | 0 | -
CN(C)C(=O)C(CCN1CCC(O)(c2ccc(Cl)cc2)CC1)(c1ccccc1)c1ccccc1 | 0 | 0 | 0 | +
COCC(=O)N1C[C@H](C)[C@@H](OC)CN(C)C(=O)c2cc(NC(=O)Nc3cccc(F)c3)ccc2OC[C@H]1C | - | - | 0 | -
CCn1c(/C=C/c2c(C)[nH]c3ccccc23)nc2ccccc2c1=O | 0 | 0 | 0 | +
O=C(/C=C/c1ccccc1)c1ccc2c(c1)OCCCCO2 | 0 | 0 | - | 0
O=C1O[C@H](CO)[C@@H](O)[C@H](O)[C@H]1O | 0 | - | 0 | 0
Cc1ccc(C(=O)c2coc3cc([N+](=O)[O-])c(O)c([N+](=O)[O-])c23)cc1 | 0 | 0 | 48 | 0
CCOc1ccc2nc(SCC(=O)NNC(=O)c3ccco3)c(C)cc2c1 | 0 | 0 | 0 | 0
SMILES | Vif inh | T cell HTS | Casp6 inh | Myeloid diff MLP
O=C(C[C@@H]1C[C@H]2c3cc(NC(=O)NC4CCCCC4)ccc3O[C@H]2[C@@H](CO)O1)NCc1ccncc1 | - | - | 0 | -
C/C=C(\C)C(=O)Nc1cccc(C2=NOC3(C2)C[C@@H](C(N)=O)N(C(=O)/C(C)=C/C)C3)c1 (some centres undefined) | 0 | 0 | 0 | 0
CCCCc1ccc(-c2csc(/C(C#N)=C\c3ccco3)n2)cc1 | 51 | 0 | 0 | +
Cc1ccc(S(=O)(=O)N2CC[C@H]3[C@H](CO)Nc4ccc(C#Cc5ccc(F)cc5)cc4[C@H]32)cc1 | - | - | 0 | -
O=C(NCC(c1cccs1)N1CCc2ccccc21)c1ccccc1 (centres undefined) | 0 | 0 | 0 | +
COc1ccc(N2C(=O)CC(Cc3ccccc3)C2=O)cc1 (centres undefined) | 0 | 0 | - | 0
CO[C@H]1CC[C@H]2CCN(C)C(=O)[C@H](C)[C@@H](OC)CN(C)C(=O)c3cc(C#N)ccc3OC[C@H]1O2 | - | - | 0 | -
CC(=O)N1c2c(cc(Br)cc2S(=O)(=O)N2CCOCC2)CC1C (centres undefined) | 63 | 0 | - | 0
Cc1c(C(=O)NNC(=O)c2cccnc2)cccc1[N+](=O)[O-] | 0 | 0.0 | 0 | 0
Cc1ccccc1C(=O)NCCn1cc(SCC(=O)NCC2CCCO2)c2ccccc21 (centres undefined) | 0 | 0 | 41.5 | 0
COc1cccc(-c2ccc([C@@H]3[C@@H](CO)N(C(C)=O)C34CN(C(C)=O)C4)cc2)c1 | - | - | 0 | -
Cc1ccc(-c2cnc3c(c2)C(=O)N([C@@H](C)CO)C[C@H](C)[C@H](CN(C)C(=O)c2ccc(F)cc2)O3)cc1 | - | - | 0 | -
COc1ccccc1CN1[C@@H](CO)[C@@H](c2ccccc2)C12CN(C(=O)c1ccccn1)C2 | - | - | 0 | -
COC(=O)[C@]1(Cc2ccccc2)N=C(c2ccc(OCCCO)cc2)O[C@@H]1c1ccccc1 | - | - | 0 | -
Cc1nc(N2CCOCC2)c2c3c(sc2n1)CCC3 | 0 | 0 | 0 | 0
CCN1CCN(c2nc3ccccc3nc2C(C#N)S(=O)(=O)c2ccc(C)cc2)CC1 (centres undefined) | 0 | 0 | - | 0
Cc1ccc(N=C(c2cccs2)N2CCOCC2)cc1 | 63.4 | 0 | - | 0
COc1cc(-c2nnc3sc(C4CCCCC4)nn23)cc(OC)c1OC | 0 | 0 | - | 0
O=c1c(-c2c(O)cc(O)c3c(=O)cc(-c4ccc(O)cc4)oc23)c(-c2ccc(O)cc2)oc2cc(O)cc(O)c12 | 0 | 0 | 83 | 0
CC(C)(C)OC(=O)N1CCC(NC(=O)c2[nH]cnc2C(=O)Nc2ccccc2)CC1 | 0 | 0 | 0 | +
Cc1cc(OCCCCN2C(=O)NC(C)(C)C2=O)cc(C)c1Cl | 0 | 0 | - | 0
COc1cc(Cl)c(C)cc1NC(=O)CN1C(=O)C2CC=CCC2C1=O (centres undefined) | 58.8 | 0 | 0 | 0
O=C1CC(C(=O)Nc2ccccc2)C2(CCCC2)O1 (centres undefined) | 0 | 0 | - | +
C=CCc1cccc(C=Nc2c[nH]c(=O)[nH]c2=O)c1O | 0 | 0 | 0 | 0
C=C1C(=O)[C@]23C[C@H]1CCC2[C@]1(C)CCC[C@@](C)(C(=O)O)C1C[C@@H]3O (some centres undefined) | 0 | - | 0 | ?
SMILES | Vif inh | T cell HTS | Casp6 inh | Myeloid diff MLP
CC1=Nc2cc(C(=O)O)ccc2Sc2c(C)ccc(C)c21 | 68.7 | 0 | 0 | 0
CCOc1ccccc1NC(=O)/C(C#N)=C/c1c(C)nn(-c2ccc(F)cc2)c1Cl | 0 | 0 | 0 | 0
N#CC1(NC(=O)CSc2nnc(COc3ccccc3F)n2N)CCCCC1 | 0 | 0 | 72 | 0
C[C@@H]1CN([C@H](C)CO)C(=O)c2cc(C#CCN(C)C)cnc2O[C@H]1CN(C)C(=O)c1cccc(F)c1 | - | - | 0 | -
O=C(C1=C[C@H](C2CC2)C[C@H](OCCCCO)O1)N1CCCC1 | - | - | 0 | -
O=C(O)c1cccc(-n2cccc2/C=C2\NC(=O)N(Cc3ccc(F)cc3)C2=O)c1 | 0 | 0 | 71.5 | 0
O=C(N/N=C/c1cc([N+](=O)[O-])ccc1O)c1ccc(COc2ccc3c(c2)CCC3)o1 | 0 | 0 | 0 | ?
CC(C)(C)OC(=O)N[C@H](Cc1ccccc1)C(=O)N1CCC[C@@H]1C(=O)O | 0 | 0 | 0 | 0
Cc1ccccc1CN1C(=O)[C@@H]2Cc3c([nH]c4ccccc34)C(C)(C)N2C1=O | 104.6 | 0 | 0 | 0
Nn1c(COc2ccccc2F)nnc1SCC(=O)NC1CCCC1 | 0 | 0 | 0 | 0
